The record followed here is ChEMBL document CHEMBL6134776, “New anti-ovarian cancer quinolone derivatives acting by modulating microRNA processing machinery” (RSC Med Chem, 2025).

Each structure is given as a SMILES string. The source made the active and inactive calls. The calls are words filed in the database; no cut-off is given here.

Data set [1] has as its system SK-OV-3. The experiment in a line: Antiproliferative activity against human SK-OV-3 cells assessed as growth inhibition measured after 72 hrs. The class given is functional. The essentials:
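100 000 SKOV-3 or Wi-38 cells per 35 mm dish, allowed to adhere, then given compound at scalar concentrations. First pass ran up to 200 μM (SKOV-3) or 250 μM (Wi-38), then a narrowed range. Cells counted after 72 h and GI50/CC50 taken by linear regression with 95% CI. Three experiments in triplicate, three counts per sample.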

For a further data set, the system named is SKOV-3 (Homo sapiens). The experiment in a line: Antiproliferative activity against human SKOV-3 cells assessed as growth inhibition measured after 72 hrs.
The test system of data set [2] is SK-OV-3. The experiment in a line: Effect on Bcl-Xl level in human SK-OV-3 cells by Western blot analysis. Type of data set: functional, cell-based. The essentials:
(§1)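 SKOV-3 and A2780 given 30 μM compound for 72 h. Protein extracts run on 4–12% bis–tris gels and blotted to nitrocellulose, blocked in 5% milk. Probed for cleaved PARP and Bcl-XL, with β-actin as loading control.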

Data set [3] relates to SK-HEP1. The experiment in a line: Antiproliferative activity against wild type human SK-HEP1 cells assessed as growth inhibition at 50 uM measured after 48 hrs by CCK-8 method. The class given is functional, cell-based. An outline of the steps: (§2)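 HCCLM3 and SK-Hep-1 cells, TRBP wild-type and knockout, seeded at 10 000 cells/well and left to adhere overnight. Treated 48 h alongside a 0.1% DMSO negative control and a 125 μM enoxacin positive control. Viability read with 10% CCK-8 in DMEM, 30 min at 37 °C, at 450 nm.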

Data set [4] deals with Cisplatin-resistant A2780. The experiment in a line: Antiproliferative activity against human Cisplatin-resistant A2780 cells assessed as growth inhibition at 30 uM measured after 48 hrs.
The target in data set [5] is T1, DNA topoisomerase 1 (Homo sapiens) (UniProt P11387).
T1 sequence (whole entry): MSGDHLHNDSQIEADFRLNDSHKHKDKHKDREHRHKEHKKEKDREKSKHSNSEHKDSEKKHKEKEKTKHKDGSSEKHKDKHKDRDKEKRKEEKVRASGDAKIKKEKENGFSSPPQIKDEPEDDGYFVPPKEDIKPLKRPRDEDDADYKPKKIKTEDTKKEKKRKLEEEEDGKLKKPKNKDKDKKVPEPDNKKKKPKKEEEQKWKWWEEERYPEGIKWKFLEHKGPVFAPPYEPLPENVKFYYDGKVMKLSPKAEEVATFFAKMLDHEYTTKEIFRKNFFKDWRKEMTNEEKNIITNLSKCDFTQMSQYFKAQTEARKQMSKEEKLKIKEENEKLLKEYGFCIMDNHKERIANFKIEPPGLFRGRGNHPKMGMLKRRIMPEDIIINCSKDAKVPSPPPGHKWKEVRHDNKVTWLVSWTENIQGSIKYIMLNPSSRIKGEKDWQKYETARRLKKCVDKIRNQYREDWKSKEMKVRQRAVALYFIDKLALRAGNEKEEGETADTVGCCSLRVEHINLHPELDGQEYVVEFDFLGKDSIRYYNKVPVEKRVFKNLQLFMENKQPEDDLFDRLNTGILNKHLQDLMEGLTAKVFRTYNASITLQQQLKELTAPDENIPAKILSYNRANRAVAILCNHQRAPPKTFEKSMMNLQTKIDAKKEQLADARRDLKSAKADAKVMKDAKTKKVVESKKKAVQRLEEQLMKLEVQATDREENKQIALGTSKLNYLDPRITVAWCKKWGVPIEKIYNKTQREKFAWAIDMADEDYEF
The data set can be described thus: Inhibition of human topoisomerase I at 100 uM by spectrophotometric analysis.

For data set [6], the system named is A2780. The data set can be described thus: Induction of cell death in human A2780 cells assessed as increase in percentage of dead cells at 30 uM incubated for 72 hrs by trypan blue staining based analysis. Type of data set: functional. An outline of the steps:
(§3)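 Cells dosed at 30 μM for 72 h in RPMI 1640 (A2780, SKOV-3) or DMEM (MCF-7, A549, HCT-116), 10% FBS, 37 °C, 5% CO2. Total and viable cell numbers taken by trypan blue with an automated counter. Viable cells given as % of DMSO; dead cells as a percentage. At least three independent experiments.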

In data set [7] the test system is A2780. The data set can be described thus: Upregulation of cleaved PARP1 level in human A2780 cells by Western blot analysis. The class given is functional, cell-based. An outline of the steps: as §1
The test system of data set [8] is HCCLM3. The experiment in a line: Antiproliferative activity against wild type human HCCLM3 cells assessed as growth inhibition at 30 uM measured after 48 hrs by CCK-8 method relative to control. Type of data set: functional, cell-based. An outline of the steps:
as §2

A further data set relates to HeLa. The data set can be described thus: Induction of miR-21-5p biogenesis in human HeLa cells assessed as decrease in renilla luciferase activity at 50 uM measured after 6 hrs by dual-luciferase reporter assay.
Data set [9] deals with SK-HEP1. The experiment in a line: Antiproliferative activity against wild type human SK-HEP1 cells assessed as growth inhibition at 30 uM measured after 48 hrs by CCK-8 method. The class given is functional, cell-based. An outline of the steps: as §2
Data set [10] has as its system SK-HEP1. The experiment in a line: Antiproliferative activity against TRBP knockout human SK-HEP1 cells assessed as growth inhibition at 50 uM measured after 48 hrs by CCK-8 method. Type of data set: functional, cell-based. The essentials:
as §2

Data set [11] has as its system A2780. The experiment in a line: Antiproliferative activity against human A2780 cells assessed as growth inhibition at 30 uM measured after 72 hrs. The class given is functional, cell-based. The essentials:
as §3

Another data set concerns HCT-116. The data set can be described thus: Antiproliferative activity against human HCT-116 cells assessed as growth inhibition at 30 uM measured after 72 hrs. Type of data set: functional, cell-based. An outline of the steps: as §3
Another data set relates to MCF7. The experiment in a line: Antiproliferative activity against human MCF7 cells assessed as growth inhibition at 30 uM measured after 72 hrs. The class given is functional, cell-based. An outline of the steps:
as §3

The test system of data set [12] is Cisplatin-resistant A2780. The data set can be described thus: Antiproliferative activity against human Cisplatin-resistant A2780 cells assessed as growth inhibition at 30 uM measured after 48 hrs in presence of cisplatin.
The test system of data set [13] is SK-OV-3. The data set can be described thus: Induction of cell death in human SK-OV-3 cells assessed as reduction in total number of cells at 30 uM incubated for 72 hrs by trypan blue staining based analysis. Type of data set: functional. An outline of the steps:
as §3

Data set [14] deals with A2780. The data set can be described thus: Downregulation of Bcl-Xl level in human A2780 cells by Western blot analysis. The class given is functional, cell-based. An outline of the steps:
as §1

Data set [15] has as its system A2780. The data set can be described thus: Induction of cell death in human A2780 cells assessed as reduction in total number of cells at 30 uM incubated for 72 hrs by trypan blue staining based analysis. Type of data set: functional. An outline of the steps:
as §3

In data set [16] the test system is SK-HEP1. The data set can be described thus: Antiproliferative activity against TRBP knockout human SK-HEP1cells assessed as growth inhibition at 30 uM measured after 48 hrs by CCK-8 method. The class given is functional, cell-based. The essentials:
as §2

The next data set is filed under the species Homo sapiens. The data set can be described thus: Inhibition of human topoisomerase II at 100 uM by spectrophotometric analysis.
Data set [17] deals with A2780. The experiment in a line: Antiproliferative activity against human A2780 cells assessed as growth inhibition at 30 uM measured after 48 hrs in presence of cisplatin.
Another data set deals with A549. The data set can be described thus: Antiproliferative activity against human A549 cells assessed as growth inhibition at 30 uM measured after 72 hrs. Type of data set: functional, cell-based. An outline of the steps: as §3
In another data set the test system is HEK-293T. The experiment in a line: Induction of RNAi enhancing activity in HEK293T cells transfected with shGAPDH assessed as decrease in amount of GAPDH mRNA at 50 uM incubated for 48 hrs by qRT-PCR. Type of data set: functional, cell-based. As to conditions: Homo sapiens. The essentials: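 HEK-293T stably expressing shGAPDH or scrambled shRNA (lentiviral transduction, puromycin 3 μg mL−1 selection) treated 48 h at 50 μM. GAPDH mRNA measured by qRT-PCR against ATP5O, relative to sh-Scr/DMSO set to 1. At least three independent experiments.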

Data set [18] concerns SK-OV-3. The data set can be described thus: Effect on cleaved PARP1 level in human SK-OV-3 cells by Western blot analysis. The class given is functional, cell-based. An outline of the steps:
as §1

The test system of data set [19] is HCCLM3. The experiment in a line: Antiproliferative activity against TRBP knockout human HCCLM3 cells assessed as growth inhibition at 30 uM measured after 48 hrs by CCK-8 method. Type of data set: functional, cell-based. An outline of the steps: as §2

Turning to `Cc1c(N2CCOCC2)c(N)cc2c(=O)c(C(=O)O)cn(C3CC3)c12`, in the data set on SK-OV-3 [1], the GI50 was more than 100 µM.
Consider `Cc1c(N2Cc3ccccc3C2)c(N)cc2c(=O)c(C(=O)O)cn(C3CC3)c12`, for which the GI50 at 72 h in the data set on SKOV-3 (Homo sapiens) was not below 25 µM.
Turning to `Cc1c(N2CCCCC2)c(N)cc2c(=O)c(C(=O)O)cn(C3CC3)c12`, the GI50 in the data set with SK-OV-3 [1] was more than 100 µM.
Still for that read-out and setting: the figure for `Cc1c(N2CC(C)OC(C)C2)c(N)cc2c(=O)c(C(=O)O)cn(C3CC3)c12` (stereo not drawn) is 100 µM.
As to `Cc1c(NCCN2CCCCC2)c(N)cc2c(=O)c(C(=O)O)cn(C3CC3)c12`, the GI50 at 72 h in the data set with SKOV-3 (Homo sapiens) was not below 25 µM.
Consider `CC(C)(C)n1cc(C(=O)O)c(=O)c2cc(N)c(N3CCc4ccccc43)cc21`, for which the GI50 with SK-OV-3 [1] is more than 100 µM.
Same read-out and setting: the figure for `Cc1c(N2CCC(O)CC2)c(N)cc2c(=O)c(C(=O)O)cn(C3CC3)c12` is more than 100 µM.
Still for that read-out and setting: with `Cc1c(N2CCC3CCCCC3C2)c(N)cc2c(=O)c(C(=O)O)cn(C3CC3)c12` (stereo not drawn) the figure was more than 100 µM.
For the molecule `Nc1cc2c(=O)c(C(=O)O)cn(C3CC3)c2cc1N1CCc2ncncc2C1`, in the data set on SKOV-3 (Homo sapiens), the 50% growth inhibitory concentration (GI50) at 72 h is not below 25 µM.
Take `O=C(O)c1cn(C2CC2)c2cc(N3CCc4ccccc4C3)c(F)cc2c1=O`: the result with SK-OV-3 [2], in the data set on SK-HEP1 [9], with SK-HEP1 [10], with SK-HEP1 [16], in the data set on SK-OV-3 [18] and in the data set with HCCLM3 [19] was inactive. Further, the result (in the data set on SK-HEP1 [3]; in [4]; with A2780 [6]; in the data set on A2780 [7]; in the data set with HCCLM3 [8]; with HeLa) was Active. The result (in the data set on A2780 [11]; with HCT-116; with MCF7; in data set [12]; in the data set on SK-OV-3 [13]; in the data set on A2780 [14]) was Active. The outcome with A2780 [15], with A2780 [17], with A549 and in the data set with HEK-293T was Active. Moreover, the inhibition entry (in [5]; in the data set listed under Homo sapiens) was “inactive” in each case.
